Bioassay records from PubChem BioAssay.
The entries come from a sample that favours hits as a whole.
KDM4C inh – inhibitors of human demethylase GASC-1 KDM4C; inhibition, % at 12.5 µM; 96,000 compounds, 0.15% hits; GST-KDM4C 2-372, H3K9me3 peptide, LANCE TR-FRET; AID 720574;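 active = mean replicate inhibition above about 25%, with at least 55% of replicates also reaching it, limit read from the data, passing the limit was not always enough; inconclusive = only one of those two conditions met; inactive = neither condition met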
Target sequence (Q9H3R0 2-372 limits assumed): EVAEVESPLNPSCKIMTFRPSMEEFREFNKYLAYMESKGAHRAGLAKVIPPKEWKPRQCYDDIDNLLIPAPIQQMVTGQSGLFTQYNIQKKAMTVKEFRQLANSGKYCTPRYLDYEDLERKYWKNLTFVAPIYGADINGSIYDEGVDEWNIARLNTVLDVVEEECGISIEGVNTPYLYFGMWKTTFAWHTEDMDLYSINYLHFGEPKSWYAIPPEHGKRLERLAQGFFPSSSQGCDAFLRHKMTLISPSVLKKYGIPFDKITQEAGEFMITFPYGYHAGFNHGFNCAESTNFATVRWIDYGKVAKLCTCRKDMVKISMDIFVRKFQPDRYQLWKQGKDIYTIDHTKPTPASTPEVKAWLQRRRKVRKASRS
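material = GST-tagged GASC-1 (JMJD2C) catalytic fragment, aa 2-372 | amount = enzyme final amount 10 nM | medium = HEPES buffer, pH 7.5, plus ascorbate | also added = H3K9me3 peptide substrate, Fe(II), 2-oxoglutarate | dosing = single dose | times = 30 min demethylation and 1 h detection at room temperature | detection = LANCE TR-FRET | read-out basis = Fall in 671/618 emission ratio as inhibition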
IDH1 mut inh – blocks human IDH1 R132H reductase activity. inhibition, % at 10 µM. diaphorase/resazurin fluorescence, 60 min. 70,000 compounds, 0.18% hits. O75874; in the data active = inhibition above about 34%; inconclusive = no clear call, values can overlap the other calls; inactive = below about 11%
T cruzi growth-1 – T. cruzi proliferation inhibition | T. cruzi beta-gal in NIH3T3, GalScreen luminescence, 90 h | inhibition, % at 8.34 µM | 77,000 compounds, 5.9% hits | AID 624255;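 active = mean inhibition above about 93%, with at least 55% of replicates each passing it, limit read from the data, passing the limit was not always enough; inconclusive = only one of those two conditions holds; inactive = neither condition holds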
T cruzi growth-2 – inhibitors of T. cruzi proliferation; shares compounds with T cruzi growth-1; T. cruzi beta-gal in NIH3T3, GalScreen luminescence, 90 h; inhibition, % at 8.35 µM; 5,600 compounds, 72% hits; AID 651739;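 active = mean replicate inhibition above about 95% and at least 55% of replicates individually reaching it, limit read from the data; inconclusive = only one of the two criteria is met; inactive = neither criterion is met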
T cruzi growth-3 – inhibitors of T. cruzi proliferation; T. cruzi beta-gal in NIH3T3, GalScreen luminescence, 90 h; inhibition, % at 2.09 µM; shares compounds with T cruzi growth-1; AID 651740; 5,600 compounds, 21% hits;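 active = mean inhibition above about 95%, with at least 55% of replicates also reaching it, limit read from the data; inconclusive = meets just one of the two conditions; inactive = meets neither condition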
3T3 cytotox – kills mouse NIH/3T3 fibroblasts; shares compounds with T cruzi growth-1; NIH/3T3 viability, CellTiter-Glo ATP luminescence, 90 h; cytotoxicity (signal decrease), % at 8.35 µM; 5,600 compounds, 14% hits;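 active = mean signal decrease across replicates above about 35% based on untreated-well scatter, with enough replicates individually passing, limit read from the data; inconclusive = no rule stated though some were filed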
NIH3T3 tox 2 – cytotoxicity in mouse NIH/3T3 fibroblasts | 5,600 compounds, 56% hits | shares compounds with T cruzi growth-1 | inhibition, % at 24.9 µM | NIH/3T3 viability, CellTiter-Glo ATP luminescence, 90 h;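 active = mean loss of cell viability signal at or above a set limit, and enough replicates individually reaching it; inconclusive = meets only the mean limit or only the replicate share; inactive = meets neither condition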
Hits are given with their value; - = inactive; ? = inconclusive; . = no result shown.

SMILES	KDM4C inh	IDH1 mut inh	T cruzi growth-1	T cruzi growth-2	T cruzi growth-3	3T3 cytotox	NIH3T3 tox 2
O=C(Cn1c(=O)oc2ccccc21)Nc1ccc2c(c1)oc1ccccc12	.	-	.	.	.	.	.
COCCNC(=O)C[C@@H]1C[C@H]2c3cc(N(C)C)ccc3O[C@H]2[C@@H](CO)O1	?	-	.	.	.	.	.
C[C@@H]1CCCCO[C@@H](CN(C)CC2CC2)[C@@H](C)CN([C@H](C)CO)C(=O)c2cc(NC(=O)Nc3ccc(F)cc3)ccc2O1	-	-	-	.	.	.	.
C[C@H](CO)N1C[C@H](C)[C@H](CN(C)S(=O)(=O)c2ccc(Cl)cc2)OCCCC[C@H](C)Oc2ccc(NC(=O)c3ccncc3)cc2C1=O	-	.	-	.	.	.	.
CN(C(=O)CSc1nnc(N)s1)c1ccccc1	.	-	.	.	.	.	.
CC(C)Cc1cnc(CCC(N)=O)c(=O)[nH]1	.	-	.	.	.	.	.
Cc1ccnc(NC(=O)Cn2cnc3c2c(=O)n(C)c(=O)n3C)n1	.	-	.	.	.	.	.
CCN(CC(=O)Nc1ccc(Br)cc1)S(=O)(=O)c1ccc(Cl)cc1	.	-	.	.	.	.	.
Cc1ccc(Nc2nc(Nc3ccc(C)cc3)nc(Sc3nnc(C)s3)n2)cc1	.	-	.	.	.	.	.
O=C(CCn1cnc2ccccc2c1=O)Nc1ccccc1Br	.	-	.	.	.	.	.
C[C@H](CO)N1C[C@H](C)[C@@H](CN(C)Cc2ccccc2)Oc2c(NC(=O)c3ccncc3)cccc2C1=O	-	.	-	.	.	.	.
N#C[C@@H]1[C@H](c2ccc(-c3cccc(F)c3)cc2)[C@H](CO)N1C(=O)NC1CCCC1	-	.	97.2	108.7	103.7	-	-
CNC[C@H]1Oc2cc(C#Cc3ccccc3OC)ccc2S(=O)(=O)N([C@H](C)CO)C[C@@H]1C	-	-	101.4	107.5	-	-	104.3
C[C@@H]1CN([C@H](C)CO)C(=O)c2cc(NC(=O)Nc3ccc4c(c3)OCO4)ccc2O[C@@H]1CN(C)Cc1ccc(C(=O)Nc2ccccc2N)cc1	-	.	-	.	.	.	.
CC(C)C#Cc1ccc([C@@H]2[C@@H](CO)N3CCCCN(CC4CC4)C[C@@H]23)cc1	-	.	?	95	-	?	106
COc1cccc(S(=O)(=O)N(C)C[C@H]2Oc3cc(C#CCC(C)C)ccc3S(=O)(=O)N([C@@H](C)CO)C[C@@H]2C)c1	-	-	-	.	.	.	.
CCSc1ncc(Cl)c(C(=O)Nc2nnc(SCc3ccccc3F)s2)n1	.	-	.	.	.	.	.
CS(=O)(=O)N(CC(=O)Nc1ccc(Br)cc1F)c1ccc(Cl)c(Cl)c1	.	-	.	.	.	.	.
CCOc1ccc2[nH]c(C)c(CCC(C)=O)c(=O)c2c1	.	-	.	.	.	.	.
C[C@@H]1CCCCO[C@@H](CN(C)Cc2ccccc2)[C@H](C)CN([C@@H](C)CO)C(=O)c2cc(NS(=O)(=O)c3ccc(Cl)cc3)ccc2O1	-	.	110	102	-	-	100
O=C(C[C@@H]1C[C@H]2c3cc(NS(=O)(=O)c4ccc(F)cc4)ccc3O[C@H]2[C@@H](CO)O1)NCc1ccc(-c2ccccc2)cc1	-	-	-	.	.	.	.
C[C@H]1CCCCO[C@@H](CN(C)Cc2ccc(C(F)(F)F)cc2)[C@@H](C)CN([C@@H](C)CO)C(=O)c2cc(NC(=O)c3ccncc3)ccc2O1	-	-	-	.	.	.	.
O=C(C[C@@H]1CC[C@@H]2[C@H](COC[C@H](O)CN2Cc2ccc(Oc3ccccc3)cc2)O1)N1CCN(c2ccccc2)CC1	-	.	115.2	-	-	-	103.9
CCS(=O)(=O)N1CCCCN2[C@H](C1)[C@H](c1ccc(-c3ccccc3F)cc1)[C@@H]2CO	-	.	-	.	.	.	.
CC(C)CC#Cc1cnc2c(c1)C(=O)N([C@@H](C)CO)C[C@@H](C)[C@@H](CN(C)Cc1cccc(F)c1)O2	-	-	99.3	106.2	-	-	44.8
SMILES	KDM4C inh	IDH1 mut inh	T cruzi growth-1	T cruzi growth-2	T cruzi growth-3	3T3 cytotox	NIH3T3 tox 2
N#Cc1cccc(-c2ccc3c(c2)[C@H]2[C@H](CCN2Cc2ccncc2)[C@@H](CO)N3)c1	-	.	.	.	.	.	.
C[C@H]1CCCCO[C@H](CN(C)CC2CCCCC2)[C@@H](C)CN([C@@H](C)CO)C(=O)c2cc(NC(=O)Nc3ccc(F)cc3)ccc2O1	-	-	115	97	114	47	103
CC(=O)N1CCCCN2[C@H](CO)[C@@H](c3ccc(-c4ccc(C)cc4)cc3)[C@H]2C1	-	.	106	-	-	-	74
Cc1c(C(=O)N(C)C)sc(NC(=O)c2cc(-c3ccccn3)nc3ccc(Cl)cc23)c1C#N	.	-	.	.	.	.	.
CCCN1[C@H](C(=O)N[C@@H](C)c2ccccc2)[C@@H](CO)[C@@H]2Cn3c(ccc(-c4ccccc4)c3=O)[C@@H]21	-	.	?	104	-	-	52
OC[C@H]1Nc2ccc(-c3cccc(F)c3)cc2[C@@H]2[C@H]1CCN2Cc1ccc(F)cc1	-	.	111	?	112	51	105
COc1ccc(S(=O)(=O)N[C@@H]2C=C[C@H](CC(=O)N3CCC(Cc4ccccc4)CC3)O[C@@H]2CO)cc1	-	-	?	-	-	-	32.3
COc1ccccc1S(=O)(=O)N(C)C[C@H]1Oc2cc(/C=C/c3ccccc3)ccc2S(=O)(=O)N([C@H](C)CO)C[C@H]1C	-	-	122	102	104	43	51
CN1c2ccc(-c3ccc(F)cc3)cc2[C@@H]2[C@@H](CCN2C(=O)C2CCOCC2)[C@@H]1CO	-	.	98	106	-	-	-
COCC#Cc1cnc2c(c1)C(=O)N([C@@H](C)CO)C[C@@H](C)[C@@H](CN(C)C(=O)C1CC1)O2	-	.	-	.	.	.	.
Cc1ccc(N(CC(=O)Nc2cc(Cl)ccc2C)S(C)(=O)=O)cc1C	.	-	.	.	.	.	.
Cc1cc(C(=O)Nc2cccc3c2O[C@H](CN(C)Cc2ccc(C(=O)Nc4ccccc4N)cc2)[C@H](C)CN([C@H](C)CO)C3=O)n(C)n1	-	.	103	-	-	-	-
C[C@H]1CN([C@@H](C)CO)S(=O)(=O)c2ccc(-c3ccncc3)cc2O[C@H]1CN(C)Cc1ccncc1	-	.	-	.	.	.	.
O=C(NC1CCCC1)N1CCCCN2[C@H](CO)[C@@H](c3ccc(-c4ccccc4)cc3)[C@H]2C1	-	.	-	.	.	.	.
COc1cccc2cc(-c3nnc(SCC(=O)Nc4cccc(Br)c4)n3C)oc12	.	-	.	.	.	.	.
Cc1cc(C)c(C)c(OCC(O)Cn2cnc3ccccc32)c1 (configuration not stated)	.	-	.	.	.	.	.
CC(C)C#Cc1ccc([C@@H]2[C@@H](CO)N3CCCCN(S(=O)(=O)Cc4ccccc4)C[C@H]23)cc1	-	.	117	107	-	-	105
